Shown is part of a subset that was picked to be rich in hits.
UPR CHOP act: apoptotic UPR (CHOP) activation. CHO-CHOP luciferase reporter, luminescence; percent of tunicamycin response over DMSO baseline. 330,000 tested, 0.34% active. activation, % at 10 µM. AID 449763;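 active means at 10 µM dose, activation of 40% or more, normalized to positive control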;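 further: 100% = tunicamycin at 10 µg/mL and 0% = DMSO alone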
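Test system: CHO CHOP reporter cells. Input: 500 CHO-CHOP cells per well. Medium: F12 with 10% FBS. Technique: luciferase luminescence. Measure: percent activation relative to tunicamycin control. Dosing: 10 µM compound, 0.5% DMSO. Timing: 16-18 h cell attachment, then 6 h compound exposure, 37 °C.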
XBP1 UPR activ: adaptive UPR (XBP1) activation; 330,000 tested, 0.33% active; activation, % at 20 µM; CHO-XBP1 luciferase reporter, IRE1-XBP1 UPR activation, luminescence; percent of tunicamycin response, DMSO as zero; AID 463104;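 active means versus positive control, 20 µM dose yields 30% or more activation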;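 further: 100% = tunicamycin at 10 µg/mL and 0% = DMSO only wells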
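Material – CHO cell line with stable XBP1 luciferase reporter · Buffer or medium – F12 plus 10% FBS · Compound – single point, 20 µM final compound, 1% DMSO · Schedule – 16-18 h cell attachment at 37 °C, then 6 h compound exposure · Signal – Steady-Glo luminescence read · Benchmarks – high control tunicamycin 10 µg/mL final, low control DMSO vehicle only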
CHOP inh: blocks CHOP induction under ER stress | 220,000 tested, 3.8% active | CHO-K1 CHOP-promoter luciferase, tunicamycin-induced, 15-18 h | inhibition, % at 10 µM;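 active means compounds that reduced the stress-induced luciferase reporter signal by more than about 70% of percent inhibition, limit read from the data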;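 further: 0% = tunicamycin plus vehicle and 100% = wells without tunicamycin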
Dynein cargo inh: blocks dynein driven cargo transport along microtubules; 3617.4 mouse cells, GR-EGFP nuclear translocation imaging; test concentration mostly 20 µM; stimulated with dexamethasone, 1 µM; hits give low values; z-score, hits read low; 220,000 tested, 0.47% active; AID 1381;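 active means plate z-score of nuclear minus cytoplasmic receptor signal below a set negative limit, without overly bright fluorescence or cell loss, cut at about -3.5 in these data, passing the limit was not always enough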;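 further: z-score of nuclear minus cytoplasmic ring GR-EGFP intensity difference per well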
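Also added: dexamethasone, 1.0 µM final. Medium: tet-free, stripped-serum medium. Detection: fixed, Hoechst-stained cells imaged at 10x for EGFP. Read-out: nuclear-to-cytoplasmic GR-EGFP distribution per well. Times: induction 48 h, compound 1 h, agonist 30 min.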
Beta2AR agonist: agonists of human beta-2 adrenergic receptor inducing internalization; P07550; Am2.2-beta2AR cells, FAP receptor internalization, flow cytometry; response, % (test concentration not listed); 340,000 tested, 0.43% active; AID 504454;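 active means response above a set limit, near 3 SD of response in nonfluorescent compounds, cut at about 42% in these data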
Target sequence (P07550 whole entry, looked up): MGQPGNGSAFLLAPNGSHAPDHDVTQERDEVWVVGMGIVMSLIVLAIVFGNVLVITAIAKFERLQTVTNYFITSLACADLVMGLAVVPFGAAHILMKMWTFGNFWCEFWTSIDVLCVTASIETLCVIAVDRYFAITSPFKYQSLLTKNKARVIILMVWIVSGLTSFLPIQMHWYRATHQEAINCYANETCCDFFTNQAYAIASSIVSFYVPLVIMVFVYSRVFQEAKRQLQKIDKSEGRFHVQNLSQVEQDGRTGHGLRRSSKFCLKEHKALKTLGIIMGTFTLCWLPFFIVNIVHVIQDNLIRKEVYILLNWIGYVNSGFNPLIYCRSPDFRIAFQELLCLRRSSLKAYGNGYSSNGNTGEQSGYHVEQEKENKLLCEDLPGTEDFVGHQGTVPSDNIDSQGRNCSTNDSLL
p-CIP stab down: compounds decreasing mouse p/CIP protein stability. Q05BA5. decrease of EGFP signal, % at 10 µM. 290,000 tested, 0.01% active. F442A p/CIP-EGFP cells, EGFP fluorescence, 16 h. AID 1984;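 active means EGFP signal decrease of at least 30% at 10 µM or well 3 SD below plate mean, unless failing retest; inactive means the rest, including hits failing retest or dose response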
CHOP inh conf: confirmation of CHOP induction inhibitors. 2,100 tested, 45% active. AID 504437. shares compounds with CHOP inh. inhibition, % at 10 µM. CHO-CHOP promoter luciferase reporter, tunicamycin-induced, luminescence;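 active means mean of three repeat readings of reporter signal inhibition above a set limit, cut at about 70% in these data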;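 further: 0% = tunicamycin plus vehicle and 100% = wells lacking tunicamycin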
Numbers without * were called inactive.

Results for O=C(Nc1ccccc1N1CCN(C(=O)c2ccccc2)CC1)c1cc2ccccc2o1 ?
UPR CHOP act: 3.5; XBP1 UPR activ: 4.2; CHOP inh: 97.6*; Dynein cargo inh: -0.711; Beta2AR agonist: 18.0; p-CIP stab down: -2.5; CHOP inh conf: 25.7

What do the screens show for `COc1ccccc1N1CCN(S(=O)(=O)c2cccc(F)c2)CC1`?
UPR CHOP act: -0.6; XBP1 UPR activ: 3.6; CHOP inh: 68.3; Dynein cargo inh: -0.0352; Beta2AR agonist: -1.9; p-CIP stab down: -10.5

Results for N#Cc1ccc(OCC(=O)NCC(c2cccs2)N2CCOCC2)cc1 (stereo unspecified) ?
UPR CHOP act: -0.8; XBP1 UPR activ: -3.9; Beta2AR agonist: -1.5; p-CIP stab down: 3.6

What do the screens show for `CC1(C)Cc2c(cnn2-c2ccc(F)cc2)C(NC(=O)C2CCC2)C1` (stereo unspecified)?
UPR CHOP act: -0.8; XBP1 UPR activ: -5.1; Beta2AR agonist: -5.6; p-CIP stab down: -29.6

What do the screens show for `COc1cc(/C=N\NC(=O)CN2CCOCC2)ccc1OCC(=O)Nc1ccc(C)c(C)c1`?
UPR CHOP act: 1.2; XBP1 UPR activ: 2.4; CHOP inh: 27.6; Dynein cargo inh: -0.116; Beta2AR agonist: 9.5; p-CIP stab down: 3.0

Results for S=c1[nH]nc(C2CCCCC2)n1/N=C/C=C/c1ccccc1 ?
UPR CHOP act: -1.3; XBP1 UPR activ: 0.6; CHOP inh: 104.8*; Dynein cargo inh: -0.804; Beta2AR agonist: 10.9; p-CIP stab down: 8.2; CHOP inh conf: 106.4*

How did Cc1ccccc1NC1=C/C(=N\S(=O)(=O)c2cccs2)c2ccccc2C1=O do in these assays?
UPR CHOP act: -4.9; XBP1 UPR activ: -5.9; CHOP inh: 106.7*; Dynein cargo inh: -0.865; Beta2AR agonist: 26.0; CHOP inh conf: -13.0

What do the screens show for `CC(C)(C)c1nn2cnnc2n(/N=C/c2ccccc2)c1=O`?
UPR CHOP act: 0.0; XBP1 UPR activ: -0.5; CHOP inh: 29.2; Dynein cargo inh: 2.34; Beta2AR agonist: -2.0; p-CIP stab down: -12.4

What do the screens show for `CCc1ccc(/C=C(\Cl)c2nc3cc(Cl)ccc3c(=O)[nH]2)cc1`?
UPR CHOP act: -0.3; XBP1 UPR activ: 0.1; CHOP inh: 25.3; Dynein cargo inh: -0.36; Beta2AR agonist: 3.9; p-CIP stab down: 6.7

How did Cc1cc(C)n(-c2nc(Nc3ccccc3)nc(-n3nc(C)cc3C)n2)n1 do in these assays?
UPR CHOP act: 0.1; XBP1 UPR activ: -3.0; CHOP inh: 5.6; Dynein cargo inh: -0.526; Beta2AR agonist: -2.9; p-CIP stab down: -14.7

Results for CC(=O)C[C@H](O)CC(=O)[C@H]1OC(=O)CCCCCCc2ccccc21 ?
UPR CHOP act: 2.4; XBP1 UPR activ: 0.0; Beta2AR agonist: 5.0

How did COc1cc(/C=N\NC(=O)c2ccccc2F)ccc1Oc1ccc([N+](=O)[O-])cn1 do in these assays?
UPR CHOP act: -3.4; XBP1 UPR activ: 0.5; CHOP inh: 11.8; Dynein cargo inh: -0.683; Beta2AR agonist: -3.7; p-CIP stab down: 9.0

How did O=C(COC(=O)CSc1ccc(F)cc1)NC1CCCCCC1 do in these assays?
UPR CHOP act: 0.9; XBP1 UPR activ: -0.2; Beta2AR agonist: -9.5

What do the screens show for `O=S(=O)(C/C(=C/CO)S(=O)(=O)c1ccccc1)c1ccccc1`?
UPR CHOP act: -9.2; XBP1 UPR activ: -6.1; Dynein cargo inh: -3.04; Beta2AR agonist: 27.5; p-CIP stab down: -21.7; CHOP inh conf: 117.6*

Results for OC(CSc1ccccc1Cl)CN1CCN(c2ccc(F)cc2)CC1 (stereo unspecified) ?
UPR CHOP act: -1.5; XBP1 UPR activ: -1.3; CHOP inh: 65.0; Dynein cargo inh: -0.345; Beta2AR agonist: -6.9; p-CIP stab down: -6.9

What do the screens show for `Cc1cc(Nc2ccccc2)nc(-c2ccccc2O)n1`?
UPR CHOP act: 3.3; XBP1 UPR activ: 5.1; CHOP inh: 96.3*; Dynein cargo inh: 1.22; Beta2AR agonist: 2.2; p-CIP stab down: 8.0; CHOP inh conf: 100.1*

How did CC(/C=N/n1c(COc2ccccc2)n[nH]c1=S)=C\c1ccccc1 do in these assays?
UPR CHOP act: 1.5; XBP1 UPR activ: -1.0; CHOP inh: 111.3*; Dynein cargo inh: 0.264; Beta2AR agonist: -2.3; p-CIP stab down: -6.0; CHOP inh conf: -8.3

What do the screens show for `COc1ccccc1C(=O)Oc1ccc(C(C)C)cc1`?
UPR CHOP act: 10.1; XBP1 UPR activ: 0.7; CHOP inh: 98.6*; Dynein cargo inh: 0.0358; Beta2AR agonist: -2.4; p-CIP stab down: -6.4; CHOP inh conf: 117.7*

How did CCOC(=O)c1c(-c2ccccc2)nnn1-c1nc(OCC)nc(N2CCCCC2)n1 do in these assays?
UPR CHOP act: 3.3; XBP1 UPR activ: -0.9; CHOP inh: 101.0*; Dynein cargo inh: -0.977; Beta2AR agonist: -5.1; p-CIP stab down: -3.1; CHOP inh conf: 62.3

Results for CC1CCc2c(sc3ncn(CC(=O)N=Nc4c(O)[nH]c5ccccc45)c(=O)c23)C1 (stereo unspecified) ?
UPR CHOP act: 0.5; XBP1 UPR activ: 0.3; CHOP inh: 104.6*; Dynein cargo inh: -0.545; Beta2AR agonist: -4.7; p-CIP stab down: 2.1; CHOP inh conf: 113.0*

What do the screens show for `Cc1ccc(S(C)(=O)=NC(=O)c2cc(C)on2)cc1` (stereo unspecified)?
UPR CHOP act: 1.0; XBP1 UPR activ: -3.1; CHOP inh: 1.9; Dynein cargo inh: -0.617; Beta2AR agonist: 3.4; p-CIP stab down: 0.8

Results for COc1ccc(-n2c(N)c(C(=O)NCc3ccco3)c3nc4ccccc4nc32)cc1OC ?
UPR CHOP act: 2.5; XBP1 UPR activ: 0.1; CHOP inh: 104.4*; Dynein cargo inh: -0.2; Beta2AR agonist: 9.9; p-CIP stab down: -9.2; CHOP inh conf: 33.6

What do the screens show for `O=S(=O)(Nc1ccc(O)c(Sc2nc3ccccc3s2)c1)c1ccc(F)cc1`?
UPR CHOP act: -1.5; XBP1 UPR activ: -7.1; CHOP inh: 17.8; Dynein cargo inh: 0.685; Beta2AR agonist: -0.6; p-CIP stab down: 4.0

How did CC(CN1CCN(C)CC1)OC(=O)c1ccc(Cl)cc1 (stereo unspecified) do in these assays?
UPR CHOP act: 2.2; XBP1 UPR activ: 3.4; CHOP inh: 26.4; Dynein cargo inh: -0.676; Beta2AR agonist: -3.8; p-CIP stab down: -2.6
